High-throughput results (PubChem)
Most compounds without a hit are left out; they make up all but 7.2% or so of the library.
BAP1 block – blocks human BAP1 ubiquitin-AMC hydrolysis; Q92560; recombinant BAP1, Ub-AMC hydrolysis fluorescence kinetic; stronger effect = lower value; calls only at 20 µM; actives 0.48% (n = 72,000); AID 436;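 active = activity remaining at or below 50% of control, provided the compound also passes the data quality filters; inactive = the rest, including low values that fail the filters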;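 note: 100% = DMSO wells rate and 0% = substrate alone blank rate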
Target sequence (Q92560 whole entry, looked up): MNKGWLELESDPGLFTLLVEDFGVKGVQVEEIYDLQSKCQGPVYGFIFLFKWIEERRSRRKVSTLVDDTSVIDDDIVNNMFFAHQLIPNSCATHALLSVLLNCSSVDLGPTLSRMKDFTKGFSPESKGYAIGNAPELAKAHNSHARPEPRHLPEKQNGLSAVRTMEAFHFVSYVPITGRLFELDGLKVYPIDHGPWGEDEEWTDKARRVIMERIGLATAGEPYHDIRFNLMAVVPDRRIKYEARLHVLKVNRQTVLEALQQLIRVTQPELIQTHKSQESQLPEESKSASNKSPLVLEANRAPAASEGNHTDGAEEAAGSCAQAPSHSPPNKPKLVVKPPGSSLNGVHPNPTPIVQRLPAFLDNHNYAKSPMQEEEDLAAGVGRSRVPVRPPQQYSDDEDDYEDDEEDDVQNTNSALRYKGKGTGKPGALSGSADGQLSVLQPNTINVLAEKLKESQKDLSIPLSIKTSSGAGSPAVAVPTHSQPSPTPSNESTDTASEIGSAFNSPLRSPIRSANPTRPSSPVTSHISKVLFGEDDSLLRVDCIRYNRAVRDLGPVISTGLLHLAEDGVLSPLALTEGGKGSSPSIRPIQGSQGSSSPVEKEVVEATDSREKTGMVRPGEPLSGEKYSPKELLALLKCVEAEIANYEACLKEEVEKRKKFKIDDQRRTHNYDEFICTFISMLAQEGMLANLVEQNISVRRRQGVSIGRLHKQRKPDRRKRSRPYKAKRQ
HEK293 NFkB inh – inhibitors of the PMA/ionomycin-induced NF-kB reporter in HEK293 cells; HEK-293 NF-kB luciferase reporter, luminescence; inhibition, % at 3 µM; actives 0.21% (n = 62,000); AID 465;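 active = inhibition above the mean of all tested compounds plus 3 SD, cut at about 40% in these data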;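 note: 0% = stimulated DMSO wells and 100% = 10 µM reference inhibitor 5653914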
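Timing: 1 h pretreatment, 16 h stimulation, 37 °C; system: HEK-293 cells with stable firefly luciferase reporter driven by four HIV NF-kB elements; doses: 3 µM once, 0.30% DMSO; measured by: luciferase luminescence; control set: DMSO and 10 µM reference inhibitor; repeats: single test; reagent: PMA plus ionomycin mix as NF-kB-activating stimulus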
M1 antag – blocks the rat M1 muscarinic receptor response to acetylcholine | B-score at 10 µM | P08482 | CHO-M1 cells, Fluo-4 calcium, ACh EC80 antagonist mode; stronger effect = lower value | actives 3.4% (n = 64,000);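 active = calcium fluorescence response, raw or row-and-column corrected B-score, differing from the plate sample mean either way at a set confidence level, mostly lower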
hDAT+cocaine – human DAT dopamine uptake with cocaine, either direction. Q01959. LLC-PK1 hDAT cells, [14C]-dopamine uptake with cocaine IC80; actives deviate in either direction. B-score at 10 µM. actives 1.3% (n = 110,000);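 active = Z score or B-score, a plate-position-corrected score, falls beyond the plate's 99.7% confidence bounds, in either direction; inactive = both scores lie inside the 99.7% bounds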;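 note: scored against the spread of the other compound wells on the same plate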
D1 allo mod – allosteric modulators of human D1 dopamine receptor. P21728. actives 5.9% (n = 58,000). AID 641. B-score at 10 µM. HEK293 D1, CRE-luciferase, dopamine EC30 potentiation; actives deviate in either direction;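 active = luminescence count or its row- and column-corrected plate score outside the 99.7% band of the plate's sample wells, on either side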
M1 ag – M1 muscarinic receptor agonism. B-score at 10 µM. CHO-M1 cells, Fluo-4 calcium fluorescence, agonist mode; stronger effect = higher value. actives 3% (n = 64,000);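 active = fluorescence rise, raw or as B-score row- and column-corrected plate score, outside the 99.7% band of its plate's samples, either direction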
M1 ag confirm – confirmation of rat M1 muscarinic receptor agonists; AID 1488; fluorescence change (max-min) at 10 µM; shares compounds with M1 ag; actives 19% (n = 1,700); CHO-M1 cells, Fluo-4 calcium fluorescence, agonist mode; actives lie on both sides;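 active = fluorescence change differs from the solvent-only DMSO control mean at a set confidence level in both duplicate runs; inconclusive = differs from solvent-only control mean in just one of two runs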;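 note: an EC20 dose of acetylcholine follows compound addition during the same imaging run; raw fluorescence intensity difference in instrument units with no normalization to controls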
M4 ag counter – rat M4 muscarinic agonism, M1 counter-screen | shares compounds with M1 ag | CHO M4/Gqi5 cells, Fluo-4 calcium fluorescence, agonist mode; actives lie on both sides | fluorescence change (max-min) at 10 µM | actives 9% (n = 1,700) | AID 1741;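 active = fluorescence change differing from the plate's solvent-only control wells at 99.7% confidence in both duplicates, whether higher or lower; inconclusive = differs from solvent controls in only one of two duplicates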
An asterisk follows results filed as active.

How did COc1ccc(C2C(C(C)=O)=C(C)N=c3s/c(=C\c4cc(C)n(C)c4C)c(=O)n32)c(OC)c1 (stereo not given) do in these assays?
BAP1 block: inactive; HEK293 NFkB inh: 15.5; M1 antag: -0.0857; hDAT+cocaine: 0.0114; D1 allo mod: 0.157; M1 ag: 144*; M1 ag confirm: 458*; M4 ag counter: inconclusive

Results for O=C(COc1ccccc1)NCCCN1CCOCC1 ?
BAP1 block: inactive

Results for COc1ccc(NC(=O)CN2CCN(CC(=O)Nc3ccc4c(c3)OCO4)CC2)cc1 ?
BAP1 block: inactive; HEK293 NFkB inh: 4.6; M1 antag: 0.451; hDAT+cocaine: 0.608; D1 allo mod: 0.782; M1 ag: -0.695

How did CCOC(=O)CSc1nc2ncccc2[nH]1 do in these assays?
BAP1 block: inactive

Results for CC(=O)c1cccc(NC(=O)C2CCCN(S(=O)(=O)c3cccc4cccnc34)C2)c1 (stereo not given) ?
BAP1 block: inactive; HEK293 NFkB inh: 15.9; M1 antag: -0.016; hDAT+cocaine: -0.0223; D1 allo mod: 0.134; M1 ag: 6.57*; M1 ag confirm: -26.1*; M4 ag counter: inconclusive

What do the screens show for `CCc1ccccc1S(=O)(=O)Cc1ccc(C(=O)N2CCN(c3ccccc3OC)CC2)o1`?
BAP1 block: inactive; HEK293 NFkB inh: 6.5; M1 antag: -0.28; hDAT+cocaine: 1.79; D1 allo mod: -2.43*; M1 ag: 7.19*; M1 ag confirm: -15.6; M4 ag counter: inconclusive

Results for Cc1ccc(S(=O)(=O)c2cccc(S(=O)(=O)N3CCOCC3)c2)cc1S(=O)(=O)N1CCOCC1 ?
hDAT+cocaine: 0.445

What do the screens show for `CC(=O)N1C(=O)C(=C2C=C(C)OC(C)=C2)c2ccccc21`?
BAP1 block: inactive; HEK293 NFkB inh: 20.5; M1 antag: -0.844; hDAT+cocaine: 0.226; D1 allo mod: 1.34; M1 ag: 28.4*; M1 ag confirm: inconclusive; M4 ag counter: 52.4

What do the screens show for `N=c1oc2ccc3ccccc3c2cc1C(=O)Nc1cccc(C(F)(F)F)c1`?
BAP1 block: inactive

What do the screens show for `O=C(c1cnc(N2CCN(c3ncccn3)CC2)c2ccccc12)N1CCN(c2ccccn2)CC1`?
BAP1 block: inactive; HEK293 NFkB inh: 21.5; M1 antag: -1.29; hDAT+cocaine: 0.0482; D1 allo mod: -1.45; M1 ag: 12.3*; M1 ag confirm: -10.3; M4 ag counter: -12.1

Results for COc1ccc(CCn2c(-c3ccco3)nc3ccccc3c2=O)cc1OC ?
BAP1 block: inactive; HEK293 NFkB inh: -9.7; M1 antag: -2.1*; hDAT+cocaine: -0.118; M1 ag: 10.7*; M1 ag confirm: inconclusive; M4 ag counter: -73.5*

Results for CCN1CCN(Cc2ccc(NC(=O)Nc3ccccc3)cc2)CC1 ?
BAP1 block: inactive; HEK293 NFkB inh: -10.1; M1 antag: -0.663; hDAT+cocaine: -0.558; D1 allo mod: -5.76*; M1 ag: 6.51*; M1 ag confirm: -15.3; M4 ag counter: -45.6

What do the screens show for `Cc1ccccc1C(=O)Nc1ccc2nc(NC(=O)c3ccccc3C)sc2c1`?
BAP1 block: inactive
